Results reported in ChEMBL document CHEMBL1145963, “Identification, synthesis, and activity of novel blockers of the voltage-gated potassium channel Kv1.5” (J Med Chem, 2003).
Where “and” joins values, the source holds several entries; their conditions need not be identical. Equal values may be shown once.

target: Potassium voltage-gated channel subfamily A member 3 (Homo sapiens, UniProt P22001); experiment: Inhibition of human voltage-gated potassium channel subunit Kv1.3 expressed in Xenopus oocytes; assay type: cell-based, Oocyte; settings: not given
How it was run: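 Kv1.3 was expressed in Xenopus oocytes and recorded by two-microelectrode voltage clamp, handled like the Kv1.5 assay. Compounds were diluted from a 10 mM DMSO stock into ND96 superfusate. Percent inhibition of the control current at 3–4 concentrations was fitted with a variable-slope dose–response equation to give IC50.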

Potassium voltage-gated channel subfamily A member 3, sequence (P22001 whole entry): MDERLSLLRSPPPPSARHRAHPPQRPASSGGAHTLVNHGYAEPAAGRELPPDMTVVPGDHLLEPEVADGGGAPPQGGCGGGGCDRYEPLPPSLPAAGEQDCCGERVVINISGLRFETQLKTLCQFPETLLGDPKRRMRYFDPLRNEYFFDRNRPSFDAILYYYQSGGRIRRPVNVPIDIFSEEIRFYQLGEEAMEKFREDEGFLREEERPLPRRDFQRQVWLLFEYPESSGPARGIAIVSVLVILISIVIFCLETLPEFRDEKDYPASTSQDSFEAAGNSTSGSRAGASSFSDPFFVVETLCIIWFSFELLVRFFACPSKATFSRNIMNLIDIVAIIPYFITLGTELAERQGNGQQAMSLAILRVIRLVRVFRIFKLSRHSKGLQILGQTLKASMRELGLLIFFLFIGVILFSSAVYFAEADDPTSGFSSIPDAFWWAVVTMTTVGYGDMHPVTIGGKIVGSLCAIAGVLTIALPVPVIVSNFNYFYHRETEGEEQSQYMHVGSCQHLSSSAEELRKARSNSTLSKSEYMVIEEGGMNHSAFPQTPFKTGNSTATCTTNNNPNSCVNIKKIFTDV

Q: `O=C(NCc1ccccc1-c1ccccc1C(=O)NCCc1ccccn1)OCc1ccccc1` was tested. Which IC50 did it give?
A: 2300 nM

Q: With `C[C@H](OC(=O)NCc1ccccc1-c1ccccc1C(=O)NCCc1ccccn1)c1ccccc1` as the compound, how does the IC50 read?
A: 500 nM

target: hERG (KCNH2) (Homo sapiens, UniProt Q12809); experiment: Inhibition of human Potassium channel HERG expressed in Xenopus oocytes at 10 uM; assay type: cell-based, Oocyte; settings: Xenopus oocytes expressing human hERG
Sequence (Q12809 whole entry): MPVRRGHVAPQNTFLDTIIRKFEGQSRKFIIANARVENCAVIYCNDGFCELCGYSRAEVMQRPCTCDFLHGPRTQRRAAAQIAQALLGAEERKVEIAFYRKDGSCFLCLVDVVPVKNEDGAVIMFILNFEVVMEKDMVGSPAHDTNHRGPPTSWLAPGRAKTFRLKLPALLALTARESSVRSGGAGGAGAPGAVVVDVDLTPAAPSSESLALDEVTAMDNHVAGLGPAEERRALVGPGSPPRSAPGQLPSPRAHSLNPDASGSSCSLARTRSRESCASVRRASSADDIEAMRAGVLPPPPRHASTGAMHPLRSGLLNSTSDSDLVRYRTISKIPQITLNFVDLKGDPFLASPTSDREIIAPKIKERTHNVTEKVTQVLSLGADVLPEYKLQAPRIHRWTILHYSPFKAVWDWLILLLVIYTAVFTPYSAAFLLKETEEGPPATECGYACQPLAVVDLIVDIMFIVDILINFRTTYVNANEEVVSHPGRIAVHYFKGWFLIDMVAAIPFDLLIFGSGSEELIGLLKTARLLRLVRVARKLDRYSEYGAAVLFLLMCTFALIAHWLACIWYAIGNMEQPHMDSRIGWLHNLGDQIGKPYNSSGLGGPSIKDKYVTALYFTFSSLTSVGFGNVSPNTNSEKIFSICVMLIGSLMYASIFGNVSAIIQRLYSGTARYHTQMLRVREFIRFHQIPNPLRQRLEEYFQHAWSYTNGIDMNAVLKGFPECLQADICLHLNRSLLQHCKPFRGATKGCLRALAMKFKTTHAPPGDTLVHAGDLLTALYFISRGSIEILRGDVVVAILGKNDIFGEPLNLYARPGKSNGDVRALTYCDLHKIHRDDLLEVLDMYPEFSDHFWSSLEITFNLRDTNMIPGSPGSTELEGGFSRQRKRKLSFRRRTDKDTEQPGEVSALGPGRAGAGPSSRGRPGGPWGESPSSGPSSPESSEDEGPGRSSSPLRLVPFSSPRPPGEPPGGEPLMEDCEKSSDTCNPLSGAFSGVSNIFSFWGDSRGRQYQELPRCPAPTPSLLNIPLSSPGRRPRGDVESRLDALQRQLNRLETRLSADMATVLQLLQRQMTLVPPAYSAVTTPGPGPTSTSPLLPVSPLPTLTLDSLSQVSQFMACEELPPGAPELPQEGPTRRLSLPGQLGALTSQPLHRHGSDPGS

Q: `O=C(NCc1ccccc1-c1ccccc1C(=O)NCCc1ccccn1)OCc1ccccc1` was tested. Which inhibition at 10 µM did it give?
A: 7%

Q: With `C[C@H](OC(=O)NCc1ccccc1-c1ccccc1C(=O)NCCc1ccccn1)c1ccccc1` as the compound, how does the inhibition at 10 µM read?
A: 11%

target: T1, Potassium voltage-gated channel subfamily A member 5 (Homo sapiens, UniProt P22460); experiment: Inhibition of human voltage-gated potassium channel subunit Kv1.5 expressed in Xenopus oocytes; assay type: cell-based, Oocyte; settings: not given
How it was run: (§1)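 Compounds came from a 10 mM DMSO stock diluted into ND96. Read-out was percent inhibition of the compound-free control current. For IC50, 3–4 concentrations were each tested at least twice and fitted with a variable-slope Hill equation.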

T1 sequence (P22460 whole entry): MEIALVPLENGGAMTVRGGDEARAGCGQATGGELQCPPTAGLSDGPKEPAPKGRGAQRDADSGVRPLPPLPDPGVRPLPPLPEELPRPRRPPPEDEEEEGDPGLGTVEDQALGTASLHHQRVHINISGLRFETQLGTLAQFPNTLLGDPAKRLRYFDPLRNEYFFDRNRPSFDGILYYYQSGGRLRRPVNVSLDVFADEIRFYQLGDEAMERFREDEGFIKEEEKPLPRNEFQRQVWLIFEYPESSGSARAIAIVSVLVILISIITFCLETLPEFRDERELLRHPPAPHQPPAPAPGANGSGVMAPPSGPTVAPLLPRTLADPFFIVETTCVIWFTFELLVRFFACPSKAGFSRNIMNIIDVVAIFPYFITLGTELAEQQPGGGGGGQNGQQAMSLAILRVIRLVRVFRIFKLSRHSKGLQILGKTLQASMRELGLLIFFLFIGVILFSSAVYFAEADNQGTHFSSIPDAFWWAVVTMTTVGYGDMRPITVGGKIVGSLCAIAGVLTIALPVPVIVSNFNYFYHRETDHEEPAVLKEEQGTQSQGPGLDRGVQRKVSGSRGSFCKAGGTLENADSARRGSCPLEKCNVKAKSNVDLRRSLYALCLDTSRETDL

Q: `CC(C)CCNC(=O)c1ccccc1-c1ccccc1CNCCc1ccccc1` was tested. Which IC50 did it give?
A: 4000 nM

Q: Which IC50 does the source give for `Cc1cccc(CNC(=O)OCc2ccccc2)c1-c1c(C)cccc1C(=O)NCCc1ccccn1` here?
A: 1700 nM

Q: For `O=C(NCc1ccccc1-c1ccccc1C(=O)NCc1ccc(F)cc1F)OCc1ccccc1`, which IC50 is on record?
A: 1200 nM

Q: How did the IC50 turn out when `O=C(NC1CCCCC1)c1cccc2cccc(NS(=O)(=O)c3ccc(Cl)cc3)c12` was run?
A: 9500 nM

Q: How did the IC50 turn out when `CN(C)CC(C)(C)CNC(=O)c1ccccc1-c1ccccc1CNC(=O)OCc1ccccc1` was run?
A: 2200 nM

Q: How did the IC50 turn out when `CC(C)CCNC(=O)c1ccncc1-c1ccccc1CNC(=O)OCc1ccccc1` was run?
A: 12000 nM

Q: Which IC50 does the source give for `CC(C)CCNC(=O)c1cccnc1-c1ccccc1CNC(=O)OCc1ccccc1` here?
A: 7800 nM

Q: How did the IC50 turn out when `CC(C)CCNC(=O)c1ccccc1-c1ccncc1CNC(=O)OCc1ccccc1` was run?
A: 7000 nM

Q: `C[C@@H](CC(=O)NCc1ccccc1-c1ccccc1C(=O)NCCc1ccccn1)c1ccccc1` was tested. Which IC50 did it give?
A: 1000 nM

Q: Which IC50 does the source give for `Cc1cccc(CNC(=O)OCc2ccccc2)c1-c1c(C)cccc1C(=O)NCCC(C)C` here?
A: 1000 nM and 1300 nM

target: T1, Potassium voltage-gated channel subfamily A member 5; experiment: Inhibition of human voltage-gated potassium channel subunit Kv1.5 expressed in Xenopus oocytes at 10 uM; assay type: cell-based; settings: Oocyte
How it was run: as §1, with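 “Human Kv1.5 cRNA (0.2–0.5 ng) was injected into Xenopus oocytes kept at 18 °C. […] Compounds” for “Compounds”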

Q: With `CC(C)CCOC(=O)c1ccccc1-c1ccccc1CNC(=O)OCc1ccccc1` as the compound, how does the inhibition read?
A: 8%

Q: `COc1ccc(S(=O)(=O)NC(=O)NCc2ccccc2-c2ccccc2C(=O)NCc2ccc(F)cc2F)cc1` was tested. Which inhibition did it give?
A: 7%
